Measured values from ChEMBL document CHEMBL1944537, “6-Nitrobenzimidazole derivatives: potential phosphodiesterase inhibitors: synthesis and structure-activity relationship” (Bioorg Med Chem, 2012).

System: Bothrops atrox
Assay: (§1) Inhibition of Bothrops atrox venom phosphodiesterase-1 assessed as conversion of […] p-nitrophenol using bis(p-nitropheny1) phosphate as substrate preincubated for 30 mins by spectrophotometric analysis
Parameters: concentration or dose not given beside the values
How it was run: (§2)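 Crude dried snake venom as enzyme source, 0.000742 U/well, in 33 mM Tris-HCl pH 8.8 with 30 mM magnesium acetate. Substrate 0.33 mM bis(p-nitrophenyl) phosphate. Enzyme and test sample pre-incubated 30 min, then p-nitrophenol release followed as OD/min at 410 nm, 37 °C, on a microtitre plate reader. EDTA positive control. Run in triplicate; IC50 determined.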

Compound | inhibition [%]
O=[N+]([O-])c1ccc2nc(-c3ccccc3Cl)[nH]c2c1 | < 50
COc1cccc(-c2nc3ccc([N+](=O)[O-])cc3[nH]2)c1O | < 50
CCOc1cccc(-c2nc3ccc([N+](=O)[O-])cc3[nH]2)c1O | < 50
O=[N+]([O-])c1ccc2nc(-c3ccc(Br)cc3)[nH]c2c1 | < 50
O=[N+]([O-])c1ccc2[nH]c(-c3ccccc3)nc2c1 | < 50
O=[N+]([O-])c1ccc2nc(-c3cc(Cl)ccc3O)[nH]c2c1 | < 50
O=[N+]([O-])c1ccc(Cl)c(-c2nc3ccc([N+](=O)[O-])cc3[nH]2)c1 | < 50
O=[N+]([O-])c1ccc2nc(-c3ccc(Cl)cc3Cl)[nH]c2c1 | < 50
O=[N+]([O-])c1ccc2nc(-c3cccc4c3ccc3ccccc34)[nH]c2c1 | < 50
O=[N+]([O-])c1ccc2[nH]c(-c3ccncc3)nc2c1 | < 50
CN(C)c1ccc(-c2nc3ccc([N+](=O)[O-])cc3[nH]2)cc1 | < 50
O=[N+]([O-])c1ccc2nc(-c3ccc(Cl)c(Cl)c3)[nH]c2c1 | < 50
O=[N+]([O-])c1ccc2nc(-c3cc(O)ccc3O)[nH]c2c1 | < 50
O=[N+]([O-])c1ccc2nc(-c3ccccc3O)[nH]c2c1 | < 50
O=[N+]([O-])c1ccc2nc(-c3ccsc3)[nH]c2c1 | < 50
O=[N+]([O-])c1ccc2nc(-c3cccc4cc5ccccc5cc34)[nH]c2c1 | < 50
O=[N+]([O-])c1ccc2nc(-c3cc(Br)cc(Br)c3O)[nH]c2c1 | < 50
O=[N+]([O-])c1ccc2nc(-c3ccccc3F)[nH]c2c1 | < 50
CSc1ccc(-c2nc3ccc([N+](=O)[O-])cc3[nH]2)cc1 | < 50
Cc1ccc(-c2nc3cc([N+](=O)[O-])ccc3[nH]2)cc1 | < 50

Molecular target: not listed separately
Assay: as §1
How it was run: as §2

Compound | IC50 [µM]
O=[N+]([O-])c1ccc2nc(-c3cc(Cl)cc(Cl)c3O)[nH]c2c1 | 294
O=[N+]([O-])c1ccc2nc(-c3ccc(O)c(O)c3)[nH]c2c1 | 5.7
O=[N+]([O-])c1ccc2nc(-c3ccc(O)cc3O)[nH]c2c1 | 11.5
O=C(O)CN(CCN(CC(=O)O)CC(=O)O)CC(=O)O [EDETIC ACID] | 274
COc1ccc(-c2nc3cc([N+](=O)[O-])ccc3[nH]2)cc1OC | 63.1
O=[N+]([O-])c1ccc2nc(-c3c(O)cc(O)cc3O)[nH]c2c1 | 6.4
O=[N+]([O-])c1ccc2[nH]c(-c3ccc(Cl)cc3)nc2c1 | 120
O=[N+]([O-])c1ccc2nc(-c3ccc(O)cc3)[nH]c2c1 | 2.4
O=[N+]([O-])c1ccc2nc(-c3cccc(O)c3O)[nH]c2c1 | 1.5
O=[N+]([O-])c1ccc2nc(-c3ccc(O)c(O)c3O)[nH]c2c1 | 10.5
O=[N+]([O-])c1ccc(-c2nc3cc([N+](=O)[O-])ccc3[nH]2)cc1 | 153
